Where two headings read alike, the source gives them in different places.
What was measured:
M3 = M3 (Homo sapiens, UniProt P20309); test: M3 calcium mobilization assay in M3 CHO cells; type: cell-based; details: at 30 μM
Method in brief: (§1)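 Test compound at 30 μM is added with an EC20 concentration of ACh. Readout is intracellular calcium mobilization in CHO cells expressing the given mAChR subtype; M2 and M4 cells are co-transfected with Gqi5 for calcium coupling. Values are means of at least three independent determinations.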

M5 [1] = molecular target: T1, M5 (Homo sapiens, UniProt P08912); test: M5 fold-shift experiments of the ACh CRC in M5 CHO cells; type: cell-based; details: 30 μM compound
T1 sequence (P08912 1-532): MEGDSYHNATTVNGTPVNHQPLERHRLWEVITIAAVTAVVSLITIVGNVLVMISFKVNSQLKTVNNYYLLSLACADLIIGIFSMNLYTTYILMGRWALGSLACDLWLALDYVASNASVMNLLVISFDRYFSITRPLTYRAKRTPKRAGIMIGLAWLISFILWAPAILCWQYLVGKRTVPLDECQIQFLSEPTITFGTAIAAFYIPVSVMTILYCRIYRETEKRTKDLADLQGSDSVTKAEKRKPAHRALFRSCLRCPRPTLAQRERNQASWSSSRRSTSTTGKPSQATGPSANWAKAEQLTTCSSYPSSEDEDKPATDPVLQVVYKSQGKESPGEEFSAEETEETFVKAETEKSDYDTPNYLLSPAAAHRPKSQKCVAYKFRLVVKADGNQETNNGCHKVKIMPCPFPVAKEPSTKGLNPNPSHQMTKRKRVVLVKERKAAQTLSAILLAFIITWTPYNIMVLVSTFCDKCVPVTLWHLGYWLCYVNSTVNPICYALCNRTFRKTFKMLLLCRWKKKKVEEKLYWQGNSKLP
Method in brief: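 Fold-shift assay in M5 CHO cells: a full ACh concentration-response curve is run with or without 30 μM test compound, read out as intracellular calcium mobilization. Potentiation is taken as the leftward shift of the ACh curve. Values are means of at least three independent determinations.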

M2 = molecular target: T2, M2 (Homo sapiens, UniProt P08172); test: M2 calcium mobilization assay in M2 CHO cells co-transfected with Gqi5; type: cell-based
T2 sequence (P08172 1-466): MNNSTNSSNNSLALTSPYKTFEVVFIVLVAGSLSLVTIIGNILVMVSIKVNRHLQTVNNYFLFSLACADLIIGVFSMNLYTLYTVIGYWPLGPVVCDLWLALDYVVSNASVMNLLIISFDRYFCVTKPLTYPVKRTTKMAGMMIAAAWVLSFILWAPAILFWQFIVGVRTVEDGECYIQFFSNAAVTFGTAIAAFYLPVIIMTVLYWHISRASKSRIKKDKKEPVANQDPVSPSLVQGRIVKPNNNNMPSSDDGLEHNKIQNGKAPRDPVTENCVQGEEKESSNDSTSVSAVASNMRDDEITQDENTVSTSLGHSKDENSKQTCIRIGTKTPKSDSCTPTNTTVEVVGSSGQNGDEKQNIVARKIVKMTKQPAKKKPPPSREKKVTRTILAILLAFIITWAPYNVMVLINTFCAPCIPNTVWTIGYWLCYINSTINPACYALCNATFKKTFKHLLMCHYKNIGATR
Method in brief: as §1

M4 = molecular target: T3, M4 (Homo sapiens, UniProt P08173); test: M4 calcium mobilization assay in M4 CHO cells co-transfected with Gqi5; type: cell-based
T3 sequence (P08173 1-479): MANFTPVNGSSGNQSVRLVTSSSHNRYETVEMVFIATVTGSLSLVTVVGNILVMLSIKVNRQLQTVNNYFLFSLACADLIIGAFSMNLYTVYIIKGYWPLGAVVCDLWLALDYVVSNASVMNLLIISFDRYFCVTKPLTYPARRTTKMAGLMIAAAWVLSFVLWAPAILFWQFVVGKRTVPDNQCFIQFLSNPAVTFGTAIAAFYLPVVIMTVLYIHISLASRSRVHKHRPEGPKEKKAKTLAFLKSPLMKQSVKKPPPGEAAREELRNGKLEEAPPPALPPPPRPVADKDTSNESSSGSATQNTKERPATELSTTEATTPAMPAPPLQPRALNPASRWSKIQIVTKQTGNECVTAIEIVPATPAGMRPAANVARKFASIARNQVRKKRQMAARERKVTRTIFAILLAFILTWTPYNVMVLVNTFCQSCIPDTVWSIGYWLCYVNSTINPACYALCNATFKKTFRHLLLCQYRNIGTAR
Method in brief: as §1

M5 [2] = molecular target: T1, M5; details: 30 μM compound; cited from earlier work
M5 [3] = molecular target: T1, M5; details: cited from earlier work
M1 = molecular target: T4, M1 (Homo sapiens, UniProt P11229); test: M1 PAM intracellular calcium mobilization assay in M1 CHO cells; type: cell-based; details: at 30 μM
T4 sequence (P11229 1-460): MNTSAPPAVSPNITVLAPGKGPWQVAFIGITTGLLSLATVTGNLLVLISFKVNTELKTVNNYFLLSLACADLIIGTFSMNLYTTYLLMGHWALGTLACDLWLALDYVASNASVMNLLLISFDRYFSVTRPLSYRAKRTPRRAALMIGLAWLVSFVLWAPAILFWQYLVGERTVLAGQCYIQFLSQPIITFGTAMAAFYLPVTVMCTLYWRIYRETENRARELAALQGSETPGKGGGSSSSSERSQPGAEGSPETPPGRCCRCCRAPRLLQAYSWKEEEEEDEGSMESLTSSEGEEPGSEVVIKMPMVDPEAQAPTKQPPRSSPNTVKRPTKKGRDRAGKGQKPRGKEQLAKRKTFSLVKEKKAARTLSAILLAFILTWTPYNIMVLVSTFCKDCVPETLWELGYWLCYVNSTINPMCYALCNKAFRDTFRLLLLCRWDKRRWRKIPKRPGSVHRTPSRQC
Method in brief: as §1

M1–M4 = test: mAChR selectivity CRCs at M1-M5 CHO cells with submaximal ACh; type: cell-based; details: CRCs at M1-M5 CHO cells with EC20 of ACh
Method in brief: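 Test compound concentration-response curves are run against an EC20 of ACh in mAChR-expressing CHO cells, read out as intracellular calcium mobilization. M2 and M4 lines are co-transfected with Gqi5. Response is expressed as % of ACh maximum. Values are means of at least three independent determinations.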

[4] = at 30 μM, cells co-transfected with Gqi5

M3, sequence (P20309 whole entry): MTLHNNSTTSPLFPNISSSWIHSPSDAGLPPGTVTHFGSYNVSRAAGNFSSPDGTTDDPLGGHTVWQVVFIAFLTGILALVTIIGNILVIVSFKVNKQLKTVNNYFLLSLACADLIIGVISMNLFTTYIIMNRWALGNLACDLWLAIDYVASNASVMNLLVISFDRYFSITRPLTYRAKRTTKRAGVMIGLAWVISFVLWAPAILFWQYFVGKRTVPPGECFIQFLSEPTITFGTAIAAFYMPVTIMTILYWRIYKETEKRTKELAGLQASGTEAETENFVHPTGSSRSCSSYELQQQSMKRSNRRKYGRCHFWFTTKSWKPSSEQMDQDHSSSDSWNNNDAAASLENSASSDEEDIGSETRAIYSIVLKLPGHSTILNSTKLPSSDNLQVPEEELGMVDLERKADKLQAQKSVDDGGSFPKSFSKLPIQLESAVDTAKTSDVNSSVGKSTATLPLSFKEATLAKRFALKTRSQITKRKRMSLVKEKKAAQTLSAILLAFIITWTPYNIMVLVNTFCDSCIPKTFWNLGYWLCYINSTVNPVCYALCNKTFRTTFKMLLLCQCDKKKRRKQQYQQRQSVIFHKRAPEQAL

Compound: O=C1C(=O)N(Cc2ccc(-c3ccccc3)cc2)c2ccc(OC(F)(F)F)cc21 [6a]
- elevation of an ACh EC20 / activation at M3 (M3): only modest activation
- leftward shift of the ACh CRC at M5 (M5 [1]): > 50 fold

Compound: O=C1C(=O)N(Cc2ccc(-c3ccsc3)cc2)c2ccc(OC(F)(F)F)cc21 [6b]
- leftward shift of the ACh CRC at M5 (M5 [1]): > 50 fold

Compound: O=C1C(=O)N(Cc2ccc(Br)cc2)c2ccccc21 [VU0119498]
- activity at M2 (M2; Gi/o-coupled M2, cells co-transfected with Gqi5): devoid of activity
- activity at M4 (M4; Gi/o-coupled M4, cells co-transfected with Gqi5): devoid of activity

Compound: COc1ccc(CN2C(=O)C(=O)c3cc(OC(F)(F)F)ccc32)cc1 [VU0238429]
- leftward shift of the ACh CRC at M5 (M5 [2]): 14 fold
- increase of ACh affinity for M5 (M5 [3]; 30 μM compound): ~ 11 fold
- displacement of [3H]-NMS from binding to M5 (M5 [3]): did not displace

Compound: O=C1C(=O)N(Cc2ccc(Oc3ccccc3)cc2)c2ccc(OC(F)(F)F)cc21 [VU0400265]
- elevation of an ACh EC20 at M1 (M1): no elevation
- elevation of an ACh EC20 at M2 (M2; [4]): no elevation
- elevation of an ACh EC20 / activation at M3 (M3): no elevation
- elevation of an ACh EC20 at M4 (M4; [4]): no elevation
- leftward shift of the ACh CRC at M5 (M5 [1]): ~ 5 fold

Compound: COc1ccc(CN2C(=O)C(=O)c3ccc(OC(F)(F)F)cc32)cc1 [compound 11]
- mAChR selectivity (M1–M4): lost

Compound: O=C1C(=O)N(Cc2ccc(-c3ccccc3)cc2)c2cc(OC(F)(F)F)ccc21 [compound 12]
- mAChR selectivity (M1–M4): lost

Reference: paper PMC3177601 (Bioorganic & medicinal chemistry letters, 2009)
